# Screening results: PubChem, Broad Institute
# Only some compounds are listed: those with a hit (about 3.4% of all), similar ones and a draw of the others.
# E-sel inducer – induces E-selectin expression in human endothelial cells. P16581. HUVEC E-selectin immunofluorescence imaging; normalized: neutral wells 0, TNF-alpha wells 100. activation, % at 7.58 µM. 0.37% of 260,000 active. AID 686992;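 active means mean E-selectin-positive cell signal at least 10% of the positive control, reached in at least 60% of replicates, without over 20% cell loss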
#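 Test system – human umbilical vein endothelial cells (HUVEC), E-selectin induction · Input – 3,000 HUVEC seeded per well · Buffer or medium – EGM-2, gelatin · Compound dosing – single-point compound dose · Detection – immunofluorescence imaging · Measure – percent E-selectin-positive cells · Controls – TNF-alpha high, DMSO low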
# SIRT5 inh – inhibitors of human sirtuin-5 desuccinylase | inhibition, % at 15 µM | 1.1% of 330,000 active | Purified SirT5, succinyl-peptide AMC, trypsin-coupled fluorescence | Q9NXA8; in the data active means inhibition above about 15%
# AF4-AF9 inh – MLL-AF4/AF9 protein interaction inhibition. P42568. AlphaScreen, biotin-AF4 peptide binding to FLAG-AF9. inhibition, % at 10 µM. 0.47% of 350,000 active;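 active means every replicate reaching a set inhibition limit, whatever the replicate mean, cut at about 25% in these data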;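 further: 0% = plate neutral control median and 100% = total signal loss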
# Target sequence (P42568 whole entry, looked up): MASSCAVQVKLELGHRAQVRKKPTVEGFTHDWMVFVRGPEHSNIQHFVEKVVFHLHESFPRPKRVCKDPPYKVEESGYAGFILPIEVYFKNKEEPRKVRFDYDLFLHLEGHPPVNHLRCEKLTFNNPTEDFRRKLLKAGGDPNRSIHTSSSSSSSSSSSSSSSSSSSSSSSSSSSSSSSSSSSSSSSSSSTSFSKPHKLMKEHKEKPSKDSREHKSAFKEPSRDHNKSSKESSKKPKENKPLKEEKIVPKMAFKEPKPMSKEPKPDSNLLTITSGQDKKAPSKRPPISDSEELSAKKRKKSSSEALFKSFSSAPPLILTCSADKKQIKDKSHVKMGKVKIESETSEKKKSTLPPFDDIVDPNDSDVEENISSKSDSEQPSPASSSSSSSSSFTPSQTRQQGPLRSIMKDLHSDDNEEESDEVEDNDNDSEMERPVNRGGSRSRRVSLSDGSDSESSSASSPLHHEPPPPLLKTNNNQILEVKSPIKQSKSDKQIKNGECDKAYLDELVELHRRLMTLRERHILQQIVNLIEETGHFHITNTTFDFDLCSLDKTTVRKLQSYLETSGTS
# rRNA inh HTS – inhibits bacterial ribosomal RNA function over humanized ribosomes. E. coli WT GFP vs humanized-ribosome RFP mutants, fluorescence, 24 h; active compounds read low; DMSO median 0, no signal -100. 1.6% of 350,000 active. GFP signal change (wild-type ribosome), % (concentration not given with the values);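 active means significant combined selectivity score with lowered wild-type GFP, culture density cut under 30%, mutant RFP and density less affected; inactive means any of these conditions unmet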
# S100A4 inh HTS – S100A4-myosin IIA interaction inhibition; 0.14% of 360,000 active; AID 652163; inhibition, % at 10.7 µM; S100A4/TAMRA-MyoIIA peptide fluorescence polarization; P26447;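 active means mean inhibition of at least 70% across replicates, with every replicate also reaching that level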
#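 Material: S100A4 monomer protein | Medium: HEPES pH 7.2 with CaCl2, KCl, NaCl, DTT, Triton | Reagent: Labelled myosin peptide probe, 5 nM | Doses: One dose per compound | Times: 5 min incubation before reading | Benchmarks: Neutral control DMSO, positive control TFP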
# ERAP1 HTS inh – inhibitors of human ERAP1 aminopeptidase; inhibition, % at 10.7 µM; 0.15% of 340,000 active; AID 652197; Q9NZ08; recombinant ERAP1, Leu-AMC fluorescence, 60 min;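 active means mean replicate inhibition of at least 30%, or all replicates individually reaching that 30% level; inactive means mean below 30% and not every replicate reaching it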;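 further: 0% = neutral control wells and 100% = L-leucinethiol positive control wells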
# Starred values were filed as active, the others as inactive; ? = inconclusive; · = no result shown; ! = not confirmed by another sample.
SMILES,E-sel inducer,SIRT5 inh,AF4-AF9 inh,rRNA inh HTS,S100A4 inh HTS,ERAP1 HTS inh
CCCN(C)C[C@H]1OCc2cnnn2CCCC(=O)N([C@H](C)CO)C[C@H]1C,0,0,-6,2,2,0
COc1ccc(C(=O)N(C)Cc2ccccc2)cc1Br,0,18*,-2,-27,-3,1
C[C@H](CO)N1C[C@H](C)[C@@H](CN(C)Cc2cccc(F)c2)Oc2ncc(C#C[C@@H](C)O)cc2C1=O,0,0,-2,9,141*,-6
CCC(=O)Nc1ccc2c(c1)OC[C@H](C)N(Cc1cccc(F)c1)C[C@@H](C)[C@H](OC)CN(C)C2=O,0,20*,3,-10,4,-3
O=[N+]([O-])c1ccc(Nc2nc(N/N=C/c3cccc(F)c3)nc(N3CCCC3)n2)cc1,-2,-3,8,4,-16,-3
O=C(Nc1ccc(N2CCOCC2)cc1)c1cc2c(s1)CCCC2,·,2,11,-26,-3,1
CC[N+]1=C(C)C(C)(C)c2cc(C)ccc21,169*,-3,-84,-39,182*,14
O=C(Nc1ccccc1Cl)N1C[C@H]2[C@@H](c3ccccc31)[C@H](CO)N2Cc1ccccc1,0,4,2,-23*,-4,3
CCCNC(=O)N(C)C[C@@H]1Oc2cc(-c3cncnc3)ccc2S(=O)(=O)N([C@@H](C)CO)C[C@@H]1C,0,3,-2,4,-7,5
CCC(=O)N(C)C[C@@H]1Oc2ncc(C#Cc3ccncc3)cc2C(=O)N([C@@H](C)CO)C[C@@H]1C,0,-1,-14,7,0,36*
CSc1nc2ccc(Br)cc2[nH]1,0,15*,0,-8,-2,-5
C[C@H]1CN([C@@H](C)CO)S(=O)(=O)c2ccc(C3=CCCCC3)cc2O[C@@H]1CN(C)C(=O)C1CCC1,1,4,3,-21,11,0
CCOc1cc(N2CCOCC2)c(OCC)cc1NC(=O)CN1CCC(Cc2ccccc2)CC1,·,0,29*,-18,6,1
C[C@@H]1CN([C@H](C)CO)C(=O)c2cccc(NC(=O)c3nc4ccccc4s3)c2O[C@H]1CN(C)S(=O)(=O)c1ccccc1,0,3,-5,-2,1,0
COc1ccc(-c2cnc3c(c2)C(=O)N([C@H](C)CO)C[C@@H](C)[C@H](CN(C)C(=O)C2CCCCC2)O3)cc1,2,-20,-2,-4,-10,-1
O=C(CCCC(=O)c1ccccc1)Nc1ccc(F)cc1,0,-2,-5,5,-2,3
COc1ccc2nc(-c3ccc(Cl)cc3)cc(C(=O)O)c2c1,2,-52,-37,-33*,-7,·
O=c1oc2ccccc2c(N2CCCC2)c1CN1CCCC1,·,-1,6,-18*,-6,-2
Cc1noc(C)c1S(=O)(=O)Nc1ccc2c(c1)C(=O)N([C@H](C)CO)C[C@@H](C)[C@H](CN(C)C(=O)NC1CCCCC1)OCCCC[C@@H](C)O2,0,9,3,0,-12,1
CCC(=O)N1CC(=O)N2[C@H](CO)[C@H](c3ccc(C#CCc4ccccc4)cc3)[C@@H]2C1,0,14,-2,0,-1,2
Cc1ccccc1Nc1nc(N)nc(COC(=O)c2cccc(S(=O)(=O)N(C)C)c2)n1,0,-2,-77,-17*,-2,1
COc1ccc(/C=N/NC(=O)c2ccco2)cc1Cn1nc(C)cc1C,-2,34*,-2,2,-9,-2
C[C@H](CO)N1C[C@H](C)[C@H](CN(C)S(=O)(=O)c2ccc(Cl)cc2)Oc2ccc(NC(=O)Cc3ccccc3)cc2C1=O,36*,-2,-3,1,1,-1
COCCCn1c(=O)c2sccc2n2c(CCCC(=O)N3CCN(c4ccccn4)CC3)nnc12,·,6,2,11,-5,2
CCN(CC)c1ccc(/C=N/N2CCN(Cc3ccccc3)CC2)cc1,1,-7,37*,-7,1,-1
SMILES,E-sel inducer,SIRT5 inh,AF4-AF9 inh,rRNA inh HTS,S100A4 inh HTS,ERAP1 HTS inh
C[C@@H]1CN([C@H](C)CO)C(=O)c2cc(NC(=O)NC3CCCCC3)ccc2O[C@@H](C)CCCCO[C@H]1CN(C)S(=O)(=O)c1ccccc1,0,8,-5,-2,-8,1
C[C@@H]1CN([C@H](C)CO)C(=O)c2cc(NS(=O)(=O)c3ccc(Cl)cc3)ccc2O[C@@H](C)CCCCO[C@H]1CN(C)Cc1ccc(Cl)c(Cl)c1,0,5,3,1,102*,-3
COC(=O)[C@]1(C)N[C@H](CN(C)S(=O)(=O)c2ccc(C(C)(C)C)cc2)[C@@H]2C(=O)N(C)C(=O)[C@@H]21,·,-2,4,-25*,-5,-4
C[C@@H]1CN([C@H](C)CO)C(=O)c2cccc(NC(=O)C3CCOCC3)c2O[C@@H]1CN(C)Cc1ccc(C(=O)Nc2ccccc2N)cc1,2,16*,4,5,-29,-5
CN(C)c1ccc(Nc2ncnc3ccc(Br)cc23)cc1,2,2,26*,-15,-7,-2
O=C(C[C@@H]1CC[C@@H](NC(=O)c2ccccc2)[C@H](CO)O1)NCCc1ccncc1,0,-1,-3,0,?,-1
O=C1CC2(CCCCC2)Oc2ccccc21,0,31*,2,14,3,8
C[C@H]1CN([C@@H](C)CO)C(=O)Cc2cc(NS(C)(=O)=O)ccc2O[C@@H]1CN(C)Cc1ccncc1,449*,·,-1,6,6,1
COc1ccc(CN2CCN(CCCc3ccccc3)C(CCO)C2)c(OC)c1 (centres undefined),·,18*,5,4,-3,-3
CO[C@@H]1CN(C)C(=O)c2ccc(NC(=O)Nc3ccccc3)cc2OC[C@@H](C)N(C(=O)Nc2c(C)noc2C)C[C@H]1C,0,-3,1,3,1,3
CCCN1CCC(=O)N([C@H](CSc2ccccc2)CC(C)C)CC1,0,·,-8,-1,0,·
Cc1[nH]c2ccccc2c1N=Nc1ccc(F)cc1,2,·,30*,-52,-1,4
CCN(CC)c1ccc(N=C2C=CC(=O)C=C2NC(C)=O)cc1,1,·,-5,-10,127*,8
CC1(C)CN(c2ccccc2)N(C(=O)c2ccc(F)cc2)C1=O,·,24*,4,·,6,3
Cc1ccc(C(=O)N2CCN(c3ccc(NC(=O)c4cc(C)cc(C)c4)cc3)CC2)cc1,0,-7,-1,5,7,0
CCOC(=O)C1CSCCS(=O)(=O)N1Cc1cc(F)ccc1Br (centres undefined),·,-1,-1,-34*,4,-3
